The results in this text go back to ChEMBL document CHEMBL1127531, “Selective type IV phosphodiesterase inhibitors as antiasthmatic agents. The syntheses and biological activities of 3-(cyclopentyloxy)-4-methoxybenzamides and analogues” (J Med Chem, 1994).

The IC50 is the concentration that inhibits the measured activity by half. Higher therefore signals lower potency.

System in the first assay: not listed separately
The assay is described as follows: Inhibitory potency against pig aortic PDE III.
Conditions: not given
Further details: species or system Sus scrofa. In a few lines: (§1)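 Pig aortic PDE isozymes were separated by DEAE-trisacryl anion-exchange chromatography. PDE III was assayed in the presence of rolipram (10 µM) and PDE IV in the presence of siguazodan (10 µM) to exclude cross-contamination.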
Turning to `COc1ccc(C(=O)Nc2c(Cl)cccc2Cl)cc1OC1CCCC1`, the IC50 is greater than 1000 µM.
On to `COc1ccc(C(=O)Nc2ccccc2)cc1OC1CCCC1`, for which the IC50 is greater than 1000 µM.
Same read-out and setting: the figure for `COc1ccc(C(=O)Nc2c(F)cccc2F)cc1OC1CCCC1` is greater than 1000 µM.

Another assay addresses T1, Phosphodiesterase 4 (Homo sapiens, UniProt P27815+Q08499+Q07343+Q08493). In words: Inhibition of solubilized eosinophil PDE IV.
Conditions: not given
It is filed as protein assay, Cavia porcellus.
On to `CCCCOc1cc(C(=O)Nc2c(Cl)cncc2Cl)ccc1OC`, for which the half-inhibitory concentration (IC50) was 0.0025 µM.
The molecule `COc1ccc(C(=O)Nc2c(Cl)cccc2Cl)cc1OC1CCCC1` came in with an IC50 of 0.005 µM.
Take `COc1ccc(C(=O)Nc2ccccc2)cc1OC1CCCC1`: the IC50 turned out to be 0.145 µM.
Turning to `COc1ccc(C(=O)Nc2c(F)cccc2F)cc1OC1CCCC1`, the IC50 was found to be 0.018 µM.

The subject of a further assay is Cavia porcellus. The assay is described as follows: In vivo bronchodilator effect on histamine-induced bronchospasm in anaesthetized guinea pigs at 200 ug intravenous dose.
Conditions: not given
It is filed as functional.
In turn, `CCCCOc1cc(C(=O)Nc2c(Cl)cncc2Cl)ccc1OC` had a Duration of 32 min.
For the molecule `COc1ccc(C(=O)Nc2c(Cl)cccc2Cl)cc1OC1CCCC1`, the Duration worked out at 30 min.
On to `COc1ccc(C(=O)Nc2ccccc2)cc1OC1CCCC1`, for which the Duration came to 6 min.
For `COc1ccc(C(=O)Nc2c(F)cccc2F)cc1OC1CCCC1`, the Duration is on record as 48 min.

The test system of another assay is Cavia porcellus. The assay is described as follows: In vivo bronchodilator effect on histamine-induced bronchospasm in anaesthetized guinea pigs at 20 ug intravenous dose.
Conditions: not given
It is filed as functional.
For the molecule `CCCCOc1cc(C(=O)Nc2c(Cl)cncc2Cl)ccc1OC`, the Reduction is on record as 78%.
`COc1ccc(C(=O)Nc2c(Cl)cncc2Cl)cc1OC1CCCC1` displayed a Reduction of 56%.
Same read-out and setting: in the case of `COc1ccc(C(=O)Nc2c(Cl)cccc2Cl)cc1OC1CCCC1` it was 55%.
Still for that read-out and setting: in the case of `COc1ccc(C(=O)Nc2ccccc2)cc1OC1CCCC1` it was 32%; in that of `COc1ccc(C(=O)Nc2c(F)cccc2F)cc1OC1CCCC1`, 54%.
For `COc1ccc(C2CNC(=O)C2)cc1OC1CCCC1` (stereo not given) [ROLIPRAM], the Duration is listed as 29 min and the Reduction came out at 48%.

The target in a further assay is T1, Phosphodiesterase 4. In words: Inhibition of guinea pig PDE IV. It counts as protein assay, Cavia porcellus. To be noted: target entry is the homologue from another species.
`CCCCOc1cc(C(=O)Nc2c(Cl)cncc2Cl)ccc1OC` registered an IC50 of 0.0085 µM.
Molecule `COc1ccc(C(=O)Nc2c(Cl)cccc2Cl)cc1OC1CCCC1` had an IC50 of 0.023 µM.
Still for that read-out and setting: the figure for `COc1ccc(C(=O)Nc2ccccc2)cc1OC1CCCC1` is 2.566 µM; for `COc1ccc(C(=O)Nc2c(F)cccc2F)cc1OC1CCCC1` it is 0.066 µM.

The target of another assay is Phosphodiesterase 1 (Sus scrofa). In words: Inhibitory potency against pig aortic PDE I.
Conditions: not given
`COc1ccc(C(=O)Nc2c(F)cccc2F)cc1OC1CCCC1` came in with an IC50 greater than 1000 µM.

A further assay concerns the target T2, Phosphodiesterase 4A (Sus scrofa, UniProt O77823).
T2 sequence (O77823 whole entry): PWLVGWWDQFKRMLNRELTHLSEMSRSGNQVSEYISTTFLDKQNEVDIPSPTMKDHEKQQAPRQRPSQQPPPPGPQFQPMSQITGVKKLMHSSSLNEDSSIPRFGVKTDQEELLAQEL
In words: Inhibitory potency against pig aortic PDE IV.
Conditions: not given
In a few lines:
as §1
Regarding `CCCCOc1cc(C(=O)Nc2c(Cl)cncc2Cl)ccc1OC`, the IC50 is 0.008 µM.
Consider `COc1ccc(C(=O)Nc2c(Cl)cccc2Cl)cc1OC1CCCC1`, for which the IC50 came to 0.023 µM.
`COc1ccc(C(=O)Nc2ccccc2)cc1OC1CCCC1` had an IC50 of 2.6 µM.
The same measure, in the same setting: the figure for `COc1ccc(C(=O)Nc2c(F)cccc2F)cc1OC1CCCC1` is 0.07 µM.

The species entered for another assay is Cavia porcellus. The assay is described as follows: Inhibition of superoxide O2-generation from guinea pig peritoneal eosinophils. It is filed as functional.
Conditions: not given
An outline of the steps: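 Guinea pig peritoneal eosinophils (10^6/well) were incubated for 45 min at 37 °C in HBSS with p-iodonitrotetrazolium violet (0.5 mg/mL). Superoxide was measured as SOD-inhibitable dye reduction: cells were pelleted and dissolved overnight at room temperature in DMSO/0.6 M HCl, and absorbance was read at 492 nm.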
`CCCCOc1cc(C(=O)Nc2c(Cl)cncc2Cl)ccc1OC` gave an IC50 of 0.48 µM.
In the case of `COc1ccc(C(=O)Nc2c(Cl)cncc2Cl)cc1OC1CCCC1`, 0.024 µM corresponded to half-maximal inhibition (IC50).
In turn, `COc1ccc(C(=O)Nc2c(Cl)cccc2Cl)cc1OC1CCCC1` gave an IC50 of 0.53 µM.
Regarding `COc1ccc(C(=O)Nc2ccccc2)cc1OC1CCCC1`, the IC50 was greater than 10 µM.
As to `COc1ccc(C(=O)Nc2c(F)cccc2F)cc1OC1CCCC1`, the IC50 was 0.58 µM.
`COc1ccc(C2CNC(=O)C2)cc1OC1CCCC1` (stereo not given) [ROLIPRAM] gave an IC50 of 0.16 µM.

Another assay deals with Cavia porcellus. The assay is described as follows: In vivo bronchodilator effect on histamine-induced bronchospasm in anaesthetized guinea pigs at 100 ug intravenous dose. It counts as functional.
Conditions: not given
As for `CCCCOc1cc(C(=O)Nc2c(Cl)cncc2Cl)ccc1OC`, the Duration came to 34 min and the Reduction came to 52%.
For `COc1ccc(C(=O)Nc2c(Cl)cccc2Cl)cc1OC1CCCC1` the same measures were 34 min and 48%.
The molecule `COc1ccc(C(=O)Nc2c(F)cccc2F)cc1OC1CCCC1` yielded a Duration of 18 min and a Reduction of 29%.

In the next assay the test system is Cavia porcellus. The assay is described as follows: In vivo bronchodilator effect on histamine-induced bronchospasm in anaesthetized guinea pigs at 10 ug intravenous dose. It counts as functional.
Conditions: not given
In turn, `COc1ccc(C(=O)Nc2c(Cl)cncc2Cl)cc1OC1CCCC1` showed a Reduction of 36%.
`COc1ccc(C2CNC(=O)C2)cc1OC1CCCC1` (stereo not given) [ROLIPRAM] gave a Duration of 15 min and a Reduction of 15%.

In the next assay the test system is Cavia porcellus. The assay is described as follows: In vivo bronchodilator effect on histamine-induced bronchospasm in anaesthetized guinea pigs at 50 ug intravenous dose. It is filed as functional.
Conditions: not given
Take `COc1ccc(C(=O)Nc2c(Cl)cncc2Cl)cc1OC1CCCC1`: the Reduction came to 78%.
For the molecule `COc1ccc(C2CNC(=O)C2)cc1OC1CCCC1` (stereo not given) [ROLIPRAM], the Duration amounted to 38 min and the Reduction turned out to be 58%.
